Reference: article PMC5198968 (Cancer Science, 2016)
Where “and” joins values, the source holds several entries; their conditions need not be identical. Identical values can stand only once. Entries after “also recorded” stand apart in the source; their conditions may differ.

Tested on: Japanese patients with advanced hepatocellular carcinoma
Assay: Adverse events
Type: in vivo, human
Summary of the method: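 Oral test compound given twice daily, continuously, in 28-day cycles until progression or unacceptable AEs. Group I had mild liver impairment (Child–Pugh 5–6) and group II moderate impairment (Child–Pugh 7 or raised AST/ALT). AEs were recorded over the observation period and graded by CTCAE v3.0. The treated set was every patient receiving at least one dose, and analyses were descriptive.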

[1] = Group I (mild liver impairment), 150 mg b.i.d., n = 4
[2] = Group I (mild liver impairment), 200 mg b.i.d., n = 12
[3] = Group I (mild liver impairment), all patients, n = 16
[4] = Group I (mild liver impairment), n = 16, all grades
[5] = Group I (mild liver impairment), n = 16, grade ≥3
[6] = Group II (moderate liver impairment), 100 mg b.i.d., n = 3
[7] = Group II (moderate liver impairment), 150 mg b.i.d., n = 4
[8] = Group II (moderate liver impairment), 200 mg b.i.d., n = 7
[9] = Group II (moderate liver impairment), all patients, n = 14
[10] = Group II (moderate liver impairment), n = 14, all grades
[11] = Group II (moderate liver impairment), n = 14, grade ≥3

COC(=O)c1ccc2c(c1)NC(=O)/C2=C(\Nc1ccc(N(C)C(=O)CN2CCN(C)CC2)cc1)c1ccccc1 [nintedanib]
AEs leading to nintedanib discontinuation [1]: 0 (0.0) n (%) | AEs leading to nintedanib dose reduction [1]: 0 (0.0) n (%) | Any AE [1]: 4 (100.0) n (%) | Investigator-defined drug-related AE [1]: 3 (75.0) n (%) | Other significant AEs (leading to dose reduction or permanent discontinuation of nintedanib) [1]: 0 (0.0) n (%) | Serious AEs [1]: 0 (0.0) n (%) | Serious AEs: Fatal [1]: 0 (0.0) n (%) | Serious AEs: Immediately life-threatening [1]: 0 (0.0) n (%) | Serious AEs: Prolonged hospitalization [1]: 0 (0.0) n (%) | Serious AEs: Required hospitalization [1]: 0 (0.0) n (%) | AEs leading to nintedanib discontinuation [2]: 0 (0.0) n (%) | AEs leading to nintedanib dose reduction [2]: 5 (41.7) n (%) | Any AE [2]: 12 (100.0) n (%) | Investigator-defined drug-related AE [2]: 11 (91.7) n (%) | Other significant AEs (leading to dose reduction or permanent discontinuation of nintedanib) [2]: 5 (41.7) n (%) | Serious AEs [2]: 4 (33.3) n (%) | Serious AEs: Fatal [2]: 0 (0.0) n (%) | Serious AEs: Immediately life-threatening [2]: 0 (0.0) n (%) | Serious AEs: Prolonged hospitalization [2]: 0 (0.0) n (%) | Serious AEs: Required hospitalization [2]: 4 (33.3) n (%) | AEs leading to nintedanib discontinuation [3]: 0 (0.0) n (%) | AEs leading to nintedanib dose reduction [3]: 5 (31.3) n (%) | Any AE [3]: 16 (100.0) n (%) | Investigator-defined drug-related AE [3]: 14 (87.5) n (%) | Other significant AEs (leading to dose reduction or permanent discontinuation of nintedanib) [3]: 5 (31.3) n (%) | Serious AEs [3]: 4 (25.0) n (%) | Serious AEs: Fatal [3]: 0 (0.0) n (%) | Serious AEs: Immediately life-threatening [3]: 0 (0.0) n (%) | Serious AEs: Prolonged hospitalization [3]: 0 (0.0) n (%) | Serious AEs: Required hospitalization [3]: 4 (25.0) n (%) | Abdominal pain [4]: 4 (25.0) | Any AE [4]: 16 (100) | Ascites [4]: 1 (6.3) | Decreased appetite [4]: 6 (37.5) | Decreased platelet count [4]: 2 (12.5) | Diarrhea [4]: 8 (50.0) | Fatigue [4]: 3 (18.8) | Hyperuricemia [4]: 1 (6.3) | Hypoalbuminemia [4]: 2 (12.5) | Increased ALT [4]: 1 (6.3) | Increased AST [4]: 4 (25.0) | Increased blood bilirubin [4]: 1 (6.3) | Malaise [4]: 4 (25.0) | Malignant neoplasm progression [4]: 1 (6.3) | Nausea [4]: 7 (43.8) | Neutropenia [4]: 2 (12.5) | Pyrexia [4]: 2 (12.5) | Vomiting [4]: 6 (37.5) | Abdominal pain [5]: 0 (0.0) | Any AE [5]: 7 (43.8) | Ascites [5]: 0 (0.0) | Decreased appetite [5]: 0 (0.0) | Decreased platelet count [5]: 2 (12.5) | Diarrhea [5]: 1 (6.3) | Fatigue [5]: 1 (6.3) | Hyperuricemia [5]: 0 (0.0) | Hypoalbuminemia [5]: 0 (0.0) | Increased ALT [5]: 0 (0.0) | Increased AST [5]: 0 (0.0) | Increased blood bilirubin [5]: 0 (0.0) | Malaise [5]: 0 (0.0) | Malignant neoplasm progression [5]: 0 (0.0) | Nausea [5]: 0 (0.0) | Neutropenia [5]: 0 (0.0) | Pyrexia [5]: 0 (0.0) | Vomiting [5]: 0 (0.0) | AEs leading to nintedanib discontinuation [6]: 0 (0.0) n (%) | AEs leading to nintedanib dose reduction [6]: 1 (33.3) n (%) | Any AE [6]: 3 (100.0) n (%) | Investigator-defined drug-related AE [6]: 3 (100.0) n (%) | Other significant AEs (leading to dose reduction or permanent discontinuation of nintedanib) [6]: 1 (33.3) n (%) | Serious AEs [6]: 1 (33.3) n (%) | Serious AEs: Fatal [6]: 0 (0.0) n (%) | Serious AEs: Immediately life-threatening [6]: 0 (0.0) n (%) | Serious AEs: Prolonged hospitalization [6]: 0 (0.0) n (%) | Serious AEs: Required hospitalization [6]: 1 (33.3) n (%) | AEs leading to nintedanib discontinuation [7]: 0 (0.0) n (%) | AEs leading to nintedanib dose reduction [7]: 1 (25.0) n (%) | Any AE [7]: 4 (100.0) n (%) | Investigator-defined drug-related AE [7]: 4 (100.0) n (%) | Other significant AEs (leading to dose reduction or permanent discontinuation of nintedanib) [7]: 1 (25.0) n (%) | Serious AEs [7]: 2 (50.0) n (%) | Serious AEs: Fatal [7]: 1 (25.0) n (%) | Serious AEs: Immediately life-threatening [7]: 0 (0.0) n (%) | Serious AEs: Prolonged hospitalization [7]: 0 (0.0) n (%) | Serious AEs: Required hospitalization [7]: 2 (50.0) n (%) | AEs leading to nintedanib discontinuation [8]: 0 (0.0) n (%) | AEs leading to nintedanib dose reduction [8]: 1 (14.3) n (%) | Any AE [8]: 7 (100.0) n (%) | Investigator-defined drug-related AE [8]: 5 (71.4) n (%) | Other significant AEs (leading to dose reduction or permanent discontinuation of nintedanib) [8]: 1 (14.3) n (%) | Serious AEs [8]: 3 (42.9) n (%) | Serious AEs: Fatal [8]: 1 (14.3) n (%) | Serious AEs: Immediately life-threatening [8]: 1 (14.3) n (%) | Serious AEs: Prolonged hospitalization [8]: 1 (14.3) n (%) | Serious AEs: Required hospitalization [8]: 3 (42.9) n (%) | AEs leading to nintedanib discontinuation [9]: 0 (0.0) n (%) | AEs leading to nintedanib dose reduction [9]: 3 (21.4) n (%) | Any AE [9]: 14 (100.0) n (%) | Investigator-defined drug-related AE [9]: 12 (85.7) n (%) | Other significant AEs (leading to dose reduction or permanent discontinuation of nintedanib) [9]: 3 (21.4) n (%) | Serious AEs [9]: 6 (42.9) n (%) | Serious AEs: Fatal [9]: 2 (14.3) n (%) | Serious AEs: Immediately life-threatening [9]: 1 (7.1) n (%) | Serious AEs: Prolonged hospitalization [9]: 1 (7.1) n (%) | Serious AEs: Required hospitalization [9]: 6 (42.9) n (%) | Abdominal pain (upper abdominal pain for group II) [10]: 2 (14.3) | Any AE [10]: 14 (100) | Ascites [10]: 7 (50.0) | Decreased appetite [10]: 7 (50.0) | Decreased platelet count [10]: 1 (7.1) | Diarrhea [10]: 6 (42.9) | Fatigue [10]: 5 (35.7) | Hyperuricemia [10]: 3 (21.4) | Hypoalbuminemia [10]: 6 (42.9) | Increased ALT [10]: 4 (28.6) | Increased AST [10]: 5 (35.7) | Increased blood bilirubin [10]: 4 (28.6) | Lymphopenia [10]: 2 (14.3) | Malaise [10]: 3 (21.4) | Malignant neoplasm progression [10]: 4 (28.6) | Nausea [10]: 5 (35.7) | Neutropenia [10]: 3 (21.4) | Pyrexia [10]: 4 (28.6) | Vomiting [10]: 3 (21.4) | Abdominal pain (upper abdominal pain for group II) [11]: 0 (0.0) | Any AE [11]: 11 (78.6) | Ascites [11]: 1 (7.1) | Decreased appetite [11]: 0 (0.0) | Decreased platelet count [11]: 0 (0.0) | Diarrhea [11]: 0 (0.0) | Fatigue [11]: 0 (0.0) | Hyperuricemia [11]: 2 (14.3) | Hypoalbuminemia [11]: 1 (7.1) | Increased ALT [11]: 2 (14.3) | Increased AST [11]: 3 (21.4) | Increased blood bilirubin [11]: 0 (0.0) | Lymphopenia [11]: 2 (14.3) | Malaise [11]: 0 (0.0) | Malignant neoplasm progression [11]: 2 (14.3) | Nausea [11]: 0 (0.0) | Neutropenia [11]: 2 (14.3) | Pyrexia [11]: 0 (0.0) | Vomiting [11]: 0 (0.0) | Discontinuation of nintedanib due to AEs (both groups): No patients discontinued nintedanib due to adverse events; also recorded: No patients discontinued nintedanib due to AEs | Drug-related fatal AEs (both groups): No drug‐related fatal AEs were reported | Hypertension at grade ≥3 (both groups): not reported by any patients | Ascites, any grade (group I): 6.3% | Bleeding, incidence (group I): 12.5% | Decreased appetite, any grade (group I): 37.5% | Diarrhea, any grade (group I): 50.0% | Fatigue, any grade (group I): 18.8% | Hand-foot skin reaction (group I): one patient in group I | Hypertension, incidence (group I): 12.5% | Hypoalbuminemia, any grade (group I): 12.5% | Increased AST, any grade (group I): 25.0% | Nausea, any grade (group I): 43.8% | Serious AEs considered drug-related by the investigator (group I): grade 3 immune thrombocytopenic purpura and grade 3 hyponatremia | Thromboembolic events at grade ≥3 (group I): no patients in group I | Thromboembolic events, incidence (group I): 0.0% | Vomiting, any grade (group I): 37.5% | Patients with dose reduction of nintedanib due to AEs (group I (five patients, all on 200 mg)): 31% and 31.3% | Patients with serious AEs (all requiring hospitalization) (group I (four patients)): 25.0% | Patients with adverse events at grade ≥3 (group I (seven patients)): 43.8% | Ascites, any grade (group II): 50.0% | Bleeding at grade ≥3 (group II): no patients in group II | Bleeding, incidence (group II): 14.3% | Decreased appetite, any grade (group II): 50.0% | Diarrhea, any grade (group II): 42.9% | Fatigue, any grade (group II): 35.7% | Hand-foot skin reaction (group II): no patients in group II | Hypertension, incidence (group II): 21.4% | Hypoalbuminemia, any grade (group II): 42.9% | Increased AST, any grade (group II): 35.7% | Nausea, any grade (group II): 35.7% | Serious AEs considered drug-related by the investigator (group II): grade 2 gastroenteritis, grade 3 drug‐induced liver injury, and grade 2 pyrexia | Thromboembolic events, incidence (group II): 7.1% | Vomiting, any grade (group II): 21.4% | Patients with adverse events at grade ≥3 (group II (11 patients)): 78.6% | Thromboembolic events at grade ≥3 (group II (one patient)): 7.1% | Patients with serious AEs (all requiring hospitalization) (group II (six patients)): 42.9% | Patients with dose reduction of nintedanib due to AEs (group II (three patients, one from each dose)): 21% and 21.4%
